CHRM5 PAM: CHRM5 positive allosteric modulation. P08912. CHO-K1 hM5, Fluo-8 calcium, ACh EC20 PAM; 0% = ACh EC20, 100% = ACh EC100. activation, % at 3 µM. 360,000 tested, 0.3% active. AID 624038;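 active = activation above the run cutoff, the mean activation of all test compounds plus 3 SD, cut at about 18% in these data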
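Assay system: CHO-K1 hM5 cells / Incubation: Fluo-8 loading 80 min at 37 °C plus 30 min room temperature / Technique: Fluo-8 calcium dye fluorescence, kinetic read / Repeats: single replicate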
M4 PAM: positive allosteric modulators of human muscarinic M4 receptor. 360,000 tested, 0.4% active. activation, % at 3 µM. CHO-K1 hM4/Gqi5, Fluo-8 calcium fluorescence, ACh EC20; 0% = ACh EC20, 100% = maximal ACh;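 active = activation above its plate's cutoff, the mean activation of sample wells plus 3 SD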
Target sequence (P08173 whole entry, looked up): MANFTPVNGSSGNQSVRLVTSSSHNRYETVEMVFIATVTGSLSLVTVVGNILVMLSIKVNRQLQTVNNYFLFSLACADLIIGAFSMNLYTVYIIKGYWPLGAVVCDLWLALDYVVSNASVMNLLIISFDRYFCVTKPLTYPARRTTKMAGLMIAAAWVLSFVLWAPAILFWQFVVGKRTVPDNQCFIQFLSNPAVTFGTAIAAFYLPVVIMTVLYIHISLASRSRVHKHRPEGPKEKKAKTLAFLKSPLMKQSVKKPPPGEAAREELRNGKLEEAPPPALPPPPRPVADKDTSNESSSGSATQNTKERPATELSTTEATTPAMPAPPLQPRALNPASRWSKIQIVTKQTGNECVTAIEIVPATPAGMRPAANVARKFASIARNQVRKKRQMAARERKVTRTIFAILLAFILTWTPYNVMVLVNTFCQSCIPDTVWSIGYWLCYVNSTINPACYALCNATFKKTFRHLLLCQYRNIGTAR
CHRM4 antagonist: antagonists of human muscarinic M4 receptor (CHRM4). 360,000 tested, 0.73% active. AID 624125. inhibition, % at 3 µM. P08173. CHO-hM4 cells, ACh EC80, Fluo-8 calcium fluorescence;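 active = inhibition above its plate's cutoff, the mean inhibition of sample wells plus 3 SD, cut at about 27% in these data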;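 note: 0% = acetylcholine EC80 with DMSO and 100% = DMSO without agonist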
M5 ag: agonists of human muscarinic M5 receptor (CHRM5); activation, % at 3 µM; CHO-K1 hM5 cells, Fluo-8 calcium fluorescence; 0% DMSO wells, 100% maximal acetylcholine response; 360,000 tested, 0.19% active;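 active = activation above the run's mean over test compounds plus 3 SD, cut at about 23% in these data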;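 note: signal is peak over basal fluorescence ratio across the kinetic read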
CHRM4 agonist: CHRM4 agonism in calcium assay | CHO-K1 hM4/Gqi5, Fluo-8 calcium fluorescence; vehicle 0%, full acetylcholine response 100% | P08173 | 360,000 tested, 0.14% active | activation, % at 3 µM;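 active = activation above the run mean over all test wells plus 3 SD, cut at about 32% in these data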;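 note: peak over basal fluorescence ratio per well then scaled between controls; 0% = DMSO wells and 100% = acetylcholine at EC100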
M5 antag: blocks acetylcholine activation of human M5 receptor. P08912. CHO-hM5 cells, Fluo-8 calcium fluorescence, ACh EC80. inhibition, % at 3 µM. 360,000 tested, 0.59% active. AID 624040;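 active = inhibition above a per-plate cutoff, the mean of that plate's test compounds plus 3 SD, cut at about 27% in these data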;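 note: 0% = acetylcholine EC80 with DMSO and 100% = DMSO without agonist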
* marks the source's active call; other numbers are inactive results. Hits are enriched below; roughly 1.9% of the tested compounds scored in any of these assays.

Results for C#CC1(O)CCC2C3CCC4=Cc5oncc5CC4(C)C3CCC21C (centres undefined) ?
CHRM5 PAM: -9.7; M4 PAM: -4.9; CHRM4 antagonist: -22.9; M5 ag: 1.3; CHRM4 agonist: 9.0; M5 antag: 1.4

Results for CC(C)CCN1CC(C(=O)NCc2ccc(F)cc2)CC1=O (centres undefined) ?
CHRM5 PAM: -2.8; M4 PAM: -2.2; CHRM4 antagonist: 0.6; M5 ag: -2.1; CHRM4 agonist: 0.1; M5 antag: 10.1

How did O=C(NC(c1cccnc1)C(F)(F)F)c1cc(COc2ccc3c(c2)CCCC3)on1 (centres undefined) do in these assays?
CHRM5 PAM: -10.4; M4 PAM: -5.1; CHRM4 antagonist: 20.0; M5 ag: 4.6; CHRM4 agonist: 9.6; M5 antag: 28.7*

Results for Cc1nc(NC(=O)c2ccco2)sc1-c1csc(Nc2ccc(Cl)cc2)n1 ?
CHRM5 PAM: 5.7; M4 PAM: 4.7; CHRM4 antagonist: 0.5; M5 ag: 43.3*; CHRM4 agonist: 0.8; M5 antag: 17.5

Results for Cc1cc(CSc2ccc(Cl)cc2)ccc1N ?
CHRM5 PAM: -4.3; M4 PAM: 1.6; CHRM4 antagonist: -4.4; M5 ag: -4.0; CHRM4 agonist: 1.5; M5 antag: 14.0

What do the screens show for `O=C(Nc1cc(S(=O)(=O)N2CCCC2)ccc1OCC(F)(F)F)c1ccncc1`?
CHRM5 PAM: -1.3; M4 PAM: 6.3; CHRM4 antagonist: -18.8; M5 ag: 0.0; CHRM4 agonist: 1.4; M5 antag: -3.4

How did CCOC(=O)c1ccc(NC(=O)Nc2nc3ccccc3s2)cc1 do in these assays?
CHRM5 PAM: -11.9; M4 PAM: -15.0; CHRM4 antagonist: 61.2*; M5 ag: -0.2; CHRM4 agonist: 1.1; M5 antag: 6.1

Results for CCc1ccc(CNc2ccc3c(c2)ncn3C(C)(C)C)cc1 ?
CHRM5 PAM: -11.3; M4 PAM: -1.6; CHRM4 antagonist: -17.9; M5 ag: -5.5; CHRM4 agonist: 3.9; M5 antag: 9.2

How did COc1ccccc1C(=O)NC(=O)COC(=O)C1(C)CC1(Cl)Cl (centres undefined) do in these assays?
CHRM5 PAM: 1.3; M4 PAM: 13.5; CHRM4 antagonist: 1.1; M5 ag: 3.5; CHRM4 agonist: 0.3; M5 antag: 4.5

How did COc1ccc(/C=N\NC(=O)c2ccc([N+](=O)[O-])cc2)cc1COc1c(F)c(F)cc(F)c1F do in these assays?
CHRM5 PAM: -8.5; M4 PAM: -0.9; CHRM4 antagonist: -0.3; M5 ag: -4.0; CHRM4 agonist: 0.1; M5 antag: 27.1*

What do the screens show for `CCCCCCCCCCCCCCCCn1cc[n+](C)c1`?
CHRM5 PAM: -20.7; M4 PAM: -17.0; CHRM4 antagonist: 30.1*; M5 ag: -5.6; CHRM4 agonist: 1.6; M5 antag: 48.0*

How did CCOC(=O)C1(Cc2ccccc2)CCN(Cc2cccc(OC)c2O)CC1 do in these assays?
CHRM5 PAM: 1.9; M4 PAM: -4.6; CHRM4 antagonist: -6.4; M5 ag: 3.0; CHRM4 agonist: 6.7; M5 antag: -3.5

How did NC(=O)C1CCN(Cc2ccc(OCc3ccccc3)cc2)CC1 do in these assays?
CHRM5 PAM: -1.6; M4 PAM: -14.5; CHRM4 antagonist: 20.9; M5 ag: -12.8; CHRM4 agonist: 0.7; M5 antag: 7.9

How did CC1(C)Cc2ccccc2C(NNC(=O)c2ccc(Br)o2)=N1 do in these assays?
CHRM5 PAM: 1.3; M4 PAM: 3.9; CHRM4 antagonist: -4.0; M5 ag: -5.6; CHRM4 agonist: 18.5; M5 antag: 3.7

Results for COc1ccc(OC)c(-c2nn(-c3ccccc3)cc2C(=O)NCC(c2ccco2)N2CCCC2)c1 (centres undefined) ?
CHRM5 PAM: -13.7; M4 PAM: -2.2; CHRM4 antagonist: 0.1; M5 ag: -12.1; CHRM4 agonist: 0.8; M5 antag: 13.6

How did COc1ccc(CCNC(=O)CCCCCN2C(=O)[C@@H]3Cc4ccccc4CN3C2=O)cc1OC do in these assays?
CHRM5 PAM: -4.2; M4 PAM: -2.3; CHRM4 antagonist: -0.6; M5 ag: 4.5; CHRM4 agonist: 11.1; M5 antag: 9.7

How did CCOC(=O)c1ccc(NC(=S)NN)cc1 do in these assays?
CHRM5 PAM: 10.8; M4 PAM: 20.4*; CHRM4 antagonist: -12.0; M5 ag: -5.5; CHRM4 agonist: 0.6; M5 antag: -14.0

Results for Cc1ccc(-c2cc(C(=O)N3CCN(c4ccccc4O)CC3)c3ccccc3n2)cc1 ?
CHRM5 PAM: -16.5; M4 PAM: -5.9; CHRM4 antagonist: -6.2; M5 ag: 6.3; CHRM4 agonist: 8.3; M5 antag: 8.9

How did CCOc1ccc(CNC(=O)c2cccc(NC(=O)C3=C(C)OCCS3)c2)cc1 do in these assays?
CHRM5 PAM: -12.7; M4 PAM: -7.9; CHRM4 antagonist: 0.0; M5 ag: 4.2; CHRM4 agonist: 11.7; M5 antag: 29.6*

Results for CCCCCCCCCCOC(=O)Cn1c(COc2ccccc2OC)[n+](C)c2ccccc21 ?
CHRM5 PAM: -30.2; M4 PAM: -16.5; CHRM4 antagonist: 58.2*; M5 ag: -25.0; CHRM4 agonist: 6.8; M5 antag: 45.2*

How did Nc1[nH]n2c(=O)c3c(nc2c1N=Nc1ccccc1)CCCC3 do in these assays?
CHRM5 PAM: 8.1; M4 PAM: 30.1*; CHRM4 antagonist: 10.3; M5 ag: -4.5; CHRM4 agonist: 1.0; M5 antag: 21.0

Results for Cc1ccccc1NC(=O)CC1SC(=NC2CCCCC2)NC1=O (centres undefined) ?
CHRM5 PAM: -2.4; M4 PAM: 3.5; CHRM4 antagonist: -0.9; M5 ag: -2.7; CHRM4 agonist: 1.0; M5 antag: -5.0

How did CCc1ccc(-c2nnn(CC(=O)N(C3CCCC3)C3CCS(=O)(=O)C3)n2)cc1 (centres undefined) do in these assays?
CHRM5 PAM: -5.0; M4 PAM: 17.7; CHRM4 antagonist: 0.2; M5 ag: 0.8; CHRM4 agonist: 2.9; M5 antag: 1.6

How did CCOc1ccc(C(=O)Nc2ccc(N3CCN(C(C)=O)CC3)cc2)cc1[N+](=O)[O-] do in these assays?
CHRM5 PAM: -3.0; M4 PAM: -2.7; CHRM4 antagonist: -1.6; M5 ag: 1.4; CHRM4 agonist: 3.0; M5 antag: 4.5

What do the screens show for `Cc1ccccc1NC(=O)CCC(=O)N/N=C/c1ccc(F)cc1`?
CHRM5 PAM: 5.1; M4 PAM: 24.9*; CHRM4 antagonist: -15.3; M5 ag: -2.6; CHRM4 agonist: 4.0; M5 antag: 4.1

Results for Cc1ccc(NC(=O)CS(=O)(=O)c2cn(CC(=O)N3CCOCC3)c3ccccc23)cc1 ?
CHRM5 PAM: 3.2; M4 PAM: 25.3; CHRM4 antagonist: 35.8*; M5 ag: -2.5; CHRM4 agonist: 1.9; M5 antag: -8.5
